Reference: paper PMC6044914 (ACS Omega, 2017)
Converted amounts (≈) assume the structure as drawn. Where two headings read alike, the source gives them in different places.

Experiments:
[1] = rats; rapidly metabolized; cited from earlier work
Vero cells = details: for TC50: African green monkey; for cytotoxicity (in words): Vero cells
[2] = tested on: nonreplicating M. tuberculosis (nutrient starvation); details: previous work; cited from earlier work
[3] = tested on: M. tuberculosis H37Rv (London Pride); test: microbe, parasite or virus in culture; assay type: cell-based, Mycobacterium tuberculosis; details: for MIC: Mycobacterium tuberculosis, H37RV; for activity against M. tuberculosis (in words): SAR discussion
[4] = Pharmacokinetic profiling in the rat; assay type: in vivo; details: plasma; for bioavailability: oral; for AUC: po
E. coli DH5α = test: Spectrum, MIC99 by serial dilution agar method; assay type: cell-based; details: Escherichia coli, read-out: MIC (μM) E. coli
Procedure, shortened: (§1)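 Serial-dilution agar MIC99 with test compound in the agar. Organisms were grown on different media: B. subtilis Marburg on nutrient agar, E. coli DH5α and S. aureus RN4220 on LB agar, M. smegmatis mc2155 on Middlebrook 7H10 + 10% v/v OADC, P. aeruginosa BAA 47 PA0 on tryptic soy agar, S. cerevisiae Y187 on YPD agar. Late-log culture was plated and incubated at 37 °C until large colonies formed on no-compound plates. MIC99 is the lowest concentration giving <1% growth.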

[5] = tested on: replicating M. tuberculosis; test: Kill kinetics in replicating conditions; assay type: cell-based, Mycobacterium tuberculosis; details: for bactericidal activity against replicating M. tuberculosis (in words): aerobic conditions; for concentration at which bactericidal, replicating M. tuberculosis: bactericidal = at least 3 logs kill in 21 days
P. aeruginosa BAA 47 PA0 = test: Spectrum, MIC99 by serial dilution agar method; assay type: cell-based; details: Pseudomonas aeruginosa, BAA47, read-out: MIC (μM) P. aeruginosa
Procedure, shortened: as §1

S. cerevisiae Y187 = test: Spectrum, MIC99 by serial dilution agar method; assay type: cell-based, Saccharomyces cerevisiae; details: for MIC: Saccharomyces cerevisiae, Y187, read-out: MIC (μM) Sa. cerevisiae
Procedure, shortened: as §1

B. subtilis Marburg = test: Spectrum, MIC99 by serial dilution agar method; assay type: cell-based; details: Bacillus subtilis, read-out: MIC (μM) B. subtilis
Procedure, shortened: as §1

S. aureus RN4220 = test: Spectrum, MIC99 by serial dilution agar method; assay type: cell-based, Staphylococcus aureus; details: for MIC: Staphylococcus aureus, RN4220, read-out: MIC (μM) St. aureus
Procedure, shortened: as §1

[6] = tested on: nonreplicating M. tuberculosis (nutrient starvation); test: Kill kinetics under starvation; assay type: cell-based, Mycobacterium tuberculosis; details: for concentration at which bactericidal, nonreplicating M. tuberculosis: concentrations as low as
M. smegmatis mc^2155 = test: Spectrum, MIC99 by serial dilution agar method; assay type: cell-based, Mycobacterium smegmatis
Procedure, shortened: as §1

For CC(=O)Oc1ccccc1C(=O)Nc1ncc([N+](=O)[O-])s1 [compound 1, 2-(5-Nitrothiazol-2-ylcarbamoyl)phenyl Acetate, reference compound], the “detection in plasma or urine” value [1] is listed as “not detectable”, the “TC50” value (Vero cells) is listed as greater than 20 µM and the “activity against nonreplicating or persistent M. tuberculosis (in words)” value [2] is listed as “good activity”. For the same compound, the MIC ([3]; 120 h) was 14 µM and the MIC ([3]; read-out: minimum inhibitory concentration (MIC)) was 14 µM.

With O=C(Nc1ncc([N+](=O)[O-])s1)c1ccccc1O [compound 2, 2-Hydroxy-N-(5-nitrothiazol-2-yl)benzamide, reference compound] the “TC50” value (Vero cells) was greater than 20 µM, the MIC ([3]; 120 h) was 20 µM (≈ 5.3 µg/mL) and the Vd [4] was 0.698 ± 0.327 L/kg. For the same compound, the clearance [4] was 57.5 ± 3.3 mL/min/kg, the bioavailability [4] was 5.8 ± 0.1% and the AUC [4] was 167 ± 10 ng·h/mL.

With O=C(Nc1ncc([N+](=O)[O-])s1)c1ccccc1 [compound 4, N-(5-nitrothiazol-2-yl)benzamide] the Vd [4] was 0.18 ± 0.006 L/kg, the clearance [4] was 6.1 ± 0.5 mL/min/kg and the bioavailability [4] was 63.5 ± 6.9%.

For CCC(C)(C)C(=O)Oc1ccccc1C(=O)Nc1ncc([N+](=O)[O-])s1 [compound 8, 2-((5-Nitrothiazol-2-yl)carbamoyl)phenyl 2,2-Dimethylbutanoate], the MIC (E. coli DH5α) was greater than 25 µM, the “TC50” value (Vero cells) was 6.2 µM and the “improvement in activity relative to 1” value [3] was 10 fold. The MIC ([3]; 120 h) was 1.4 ± 0.07 µM (≈ 0.509 µg/mL), the “activity against M. tuberculosis (in words)” value [3] was “showed activity” and the “bactericidal activity against replicating M. tuberculosis (in words)” value [5] was “rapidly bactericidal”. The “kill of replicating M. tuberculosis” value ([5]; in 7 days at 10× MIC) was greater than 4 log, the MIC (P. aeruginosa BAA 47 PA0) was greater than 100 µM and the MIC (S. cerevisiae Y187) was greater than 100 µM. It also gave an MIC (B. subtilis Marburg) of 1 µM (≈ 0.363 µg/mL) and an MIC (S. aureus RN4220) greater than 50 µM.

For Cc1cccc(C(=O)Nc2ncc([N+](=O)[O-])s2)c1O [compound 13, 2-Hydroxy-3-methyl-N-(5-nitrothiazol-2-yl)benzamide], the Vd [4] was 0.16 ± 0.012 L/kg, the clearance [4] was 8.96 ± 0.51 mL/min/kg and the bioavailability [4] was 72.5 ± 18.4%.

In the case of O=C(Nc1ncc([N+](=O)[O-])s1)c1ccccn1 [compound 19, N-(5-Nitrothiazol-2-yl)picolinamide], the MIC (E. coli DH5α) is reported as greater than 100 µM, the “TC50” value (Vero cells) is reported as 20 µM and the MIC ([3]; 120 h) is reported as 2.4 ± 0.0071 µM (≈ 0.601 µg/mL). The “activity against M. tuberculosis (in words)” value [3] was “improved activity”, the “bactericidal activity under nonreplicating conditions (in words)” value [6] was “bactericidal activity” and the “concentration at which bactericidal, nonreplicating M. tuberculosis” value [6] was no more than 1.25 × MIC. For the same compound, the “bactericidal activity against replicating M. tuberculosis (in words)” value [5] was “bactericidal”, the “concentration at which bactericidal, replicating M. tuberculosis” value [5] was no less than 5 times the MIC and the MIC (P. aeruginosa BAA 47 PA0) was greater than 100 µM. For the same compound, the “susceptibility of S. cerevisiae (in words)” value (S. cerevisiae Y187) was “sensitive”, the MIC (S. cerevisiae Y187) was 12.5 µM (≈ 3.13 µg/mL) and the MIC (B. subtilis Marburg) was 3.1 µM (≈ 0.776 µg/mL). For the same compound, the “susceptibility of M. smegmatis (in words)” value (M. smegmatis mc^2155) was “sensitive” and the MIC (S. aureus RN4220) was greater than 100 µM.

In the case of COc1cccnc1C(=O)Nc1ncc([N+](=O)[O-])s1 [compound 24, 3-Methoxy-N-(5-nitrothiazol-2-yl)picolinamide], the “TC50” value (Vero cells) is reported as 37 µM, the MIC ([3]; 120 h) is reported as greater than 20 µM and the “activity against M. tuberculosis (in words)” value [3] is reported as “inactive”.

In the case of O=C(Nc1ncc([N+](=O)[O-])s1)c1ccc(N2CCOCC2)cn1 [compound 25, 5-Morpholino-N-(5-nitrothiazol-2-yl)picolinamide], the “TC50” value (Vero cells) is reported as 11 µM, the MIC ([3]; 120 h) is reported as greater than 20 µM and the “activity against M. tuberculosis (in words)” value [3] is reported as “inactive”.

For O=C(Nc1ncc([N+](=O)[O-])s1)C1CCCCC1 [compound 28, N-(5-Nitrothiazol-2-yl)cyclohexanecarboxamide], the MIC [3] was greater than 20 µM, the “activity against M. tuberculosis (in words)” value [3] was “loss of activity” and the Vd [4] was 0.68 ± 0.12 L/kg. It also gave a clearance [4] of 69.8 ± 4.3 mL/min/kg, a bioavailability [4] of 17.5 ± 4.2% and an AUC [4] of 418 ± 96 ng·h/mL.

For O=C(Nc1ccccc1)Nc1ncc([N+](=O)[O-])s1 [compound 37, 1-(5-Nitrothiazol-2-yl)-3-phenylurea], the MIC (E. coli DH5α) was greater than 100 µM, the MIC [3] was 17 ± 4.2 µM (≈ 4.49 µg/mL) and the “activity against M. tuberculosis (in words)” value [3] was “comparable activity to the parent compound 1”. The “bactericidal activity under nonreplicating conditions (in words)” value [6] was “bactericidal activity”, the “concentration at which bactericidal, nonreplicating M. tuberculosis” value [6] was no more than 1.25 × MIC and the “bactericidal activity against replicating M. tuberculosis (in words)” value [5] was “bactericidal activity”. The “concentration at which bactericidal, replicating M. tuberculosis” value [5] was “equivalent to the MIC”, the “kill of replicating M. tuberculosis” value ([5]; in 21 days, at concentrations equivalent to the MIC) was “at least 3 logs” and the MIC (P. aeruginosa BAA 47 PA0) was greater than 100 µM. For the same compound, the MIC (S. cerevisiae Y187) was greater than 100 µM, the MIC (B. subtilis Marburg) was 50 µM (≈ 13.2 µg/mL) and the “susceptibility of S. aureus (in words)” value (S. aureus RN4220) was “sensitive”. For the same compound, the MIC (S. aureus RN4220) was 50 µM (≈ 13.2 µg/mL).

With CC(=O)Oc1ccccc1C(=O)Nc1nccs1 [compound 45, 2-(Thiazol-2-ylcarbamoyl)phenyl Acetate] the “TC50” value (Vero cells) was greater than 50 µM, the MIC [3] was greater than 20 µM and the “activity against M. tuberculosis (in words)” value [3] was “eliminated all activity”.

In the case of Cc1nc(NC(=O)c2ccccc2O)sc1[N+](=O)[O-] [compound 46, 2-Hydroxy-N-(4-methyl-5-nitrothiazol-2-yl)benzamide], the “TC50” value (Vero cells) is reported as 5.2 µM, the MIC [3] is reported as greater than 20 µM and the “activity against M. tuberculosis (in words)” value [3] is reported as “inactive”.

With Cc1cnc(NC(=O)c2ccccn2)s1 [compound 48, N-(5-Methylthiazol-2-yl)picolinamide] the “TC50” value (Vero cells) was 12 µM, the MIC [3] was greater than 20 µM and the “activity against M. tuberculosis (in words)” value [3] was “inactive”.

With O=C(Nc1ncc(C(F)(F)F)s1)c1ccccn1 [compound 49, N-(5-(Trifluoromethyl)thiazol-2-yl)picolinamide] the “TC50” value (Vero cells) was 0.8 µM, the “cytotoxicity (in words)” value (Vero cells) was “cytotoxicity” and the MIC [3] was 5.3 ± 0.2 µM (≈ 1.45 µg/mL). The “activity against M. tuberculosis (in words)” value [3] was “some activity”.

For Cc1nc(NC(=O)c2ccccn2)sc1[N+](=O)[O-] [compound 50, N-(4-Methyl-5-nitrothiazol-2-yl)picolinamide], the “TC50” value (Vero cells) was 4.2 µM, the “cytotoxicity (in words)” value (Vero cells) was “cytotoxicity” and the MIC [3] was 1.5 ± 0.6 µM (≈ 0.396 µg/mL). For the same compound, the “activity against M. tuberculosis (in words)” value [3] was “some activity”.

In the case of O=C(Nc1ncc(C(=O)O)s1)c1ccccn1 [compound 51, 2-(Picolinamido)thiazole-5-carboxylic Acid], the “TC50” value (Vero cells) is reported as greater than 50 µM, the MIC [3] is reported as greater than 20 µM and the “activity against M. tuberculosis (in words)” value [3] is reported as “inactive”.

In the case of O=C(Nc1nc(-c2ccccn2)cs1)c1ccccn1 [compound 52, N-(4-(Pyridin-2-yl)thiazol-2-yl)picolinamide], the “TC50” value (Vero cells) is reported as 15 µM, the MIC [3] is reported as greater than 20 µM and the “activity against M. tuberculosis (in words)” value [3] is reported as “inactive”.

For O=C(Nc1nc(-c2ccccn2)c([N+](=O)[O-])s1)c1ccccn1 [compound 53, N-(5-Nitro-4-(pyridin-2-yl)thiazol-2-yl)picolinamide], the “TC50” value (Vero cells) was 6.4 µM, the “cytotoxicity (in words)” value (Vero cells) was “cytotoxicity” and the MIC [3] was 8.5 ± 2.1 µM (≈ 2.78 µg/mL). For the same compound, the “activity against M. tuberculosis (in words)” value [3] was “some activity”.

In the case of CO[C@H]1/C=C/O[C@@]2(C)Oc3c(C)c(O)c4c(O)c(c(/C=N/N5CCN(C)CC5)c(O)c4c3C2=O)NC(=O)/C(C)=C\C=C\[C@H](C)[C@H](O)[C@@H](C)[C@@H](O)[C@@H](C)[C@H](OC(C)=O)[C@@H]1C [rifampicin, reference compound], the “TC50” value (Vero cells) is reported as greater than 50 µM and the MIC ([3]; 120 h) is reported as 0.004 µM (≈ 0.00329 µg/mL).
